The record followed here is ChEMBL document CHEMBL1212851, “Baculiferins A-O, O-sulfated pyrrole alkaloids with anti-HIV-1 activity, from the Chinese marine sponge Iotrochota baculifera” (Bioorg Med Chem, 2010).

For experiment [1], the system named is HCT-8. Briefly: Cytotoxicity against human HCT8 cells. The class given is functional, cell-based.
In experiment [2] the test system is Bel-7402. The experiment in a line: Cytotoxicity against human Bel7402 cells. The class given is functional, cell-based.
The test system of experiment [3] is BGC-823. Briefly: Cytotoxicity against human BGC823 cells. The class given is functional, cell-based.
Experiment [4] has as its system A549. The experiment in a line: Cytotoxicity against human A549 cells. The format is functional, cell-based.
In experiment [5] the test system is A2780. Briefly: Cytotoxicity against human A2780 cells. The format is functional, cell-based.
In experiment [6] the test system is Human immunodeficiency virus 1. Briefly: Antiviral activity against HIV1 3B infected in human MT4 cells after 5 days by p24 antigen detection assay. The settings on record: Human immunodeficiency virus 1, 3B, MT4, 120 h. The class given is functional, organism-based. Summed up:
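MT-4 cells infected with 10000 TCID50 HIV-1 IIIB for 2 h at 37 °C, washed, then plated at 5 × 10^4 cells per well. Compounds added from 250 µg/mL in fivefold serial dilutions, five dilutions with four replicates each. Cultures held 5 d at 37 °C in 5% CO2. On day 3 half the supernatant was replaced with fresh compound or medium. On day 5 supernatant p24 measured, inhibition computed relative to virus control, and IC50 taken by linear regression.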

For experiment [7], the system named is Human immunodeficiency virus 1. The experiment in a line: Antiviral activity against HIV1 3B infected in human MAGI cells after 40 to 48 hrs assessed as inhibition of viral life cycle. The settings on record: Human immunodeficiency virus 1, 3B. The format is functional, organism-based. Summed up:
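HeLa-CD4-LTR-β-gal (MAGI) indicator cells plated at 6000 per well and infected with 2000 TCID50 HIV-1 IIIB. Compounds added in fourfold serial dilutions, five dilutions with four replicates each, at a final top concentration of half the 200 µg/mL stock dilution. Cells incubated 40–48 h at 37 °C in 5% CO2, then fixed, stained, and blue cells counted by microscopy. Single-round infection.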

Experiment [8] concerns Human immunodeficiency virus 1. Briefly: Binding affinity to HIV1 recombinant Vif at 20 ug/ml. In outline:
(§1)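 Recombinant gp41, Vif or APOBEC3G each immobilized on a CM5 sensor chip in a separate flow cell. Binding monitored by surface plasmon resonance on a BIAcore instrument.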

For experiment [9], the target named is DNA dC->dU-editing enzyme APOBEC-3G (Homo sapiens) (UniProt Q9HC16). Briefly: Binding affinity to human recombinant APOBEC3G at 20 ug/ml. Summed up:
as §1

For experiment [10], the system named is Human immunodeficiency virus 1. The experiment in a line: Binding affinity to HIV1 recombinant gp41 at 20 ug/ml. Summed up: as §1
For experiment [11], the system named is Human immunodeficiency virus 1. Briefly: Antiviral activity against HIV1 infected in human HEK293 cells assessed as inhibition of viral replication. The format is functional, organism-based. Summed up:
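VSVG-pseudotyped HIV-luc virus system in HEK-293 cells, used to assess inhibition of HIV-1 replication.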

The subject of experiment [12] is Candida albicans. The experiment in a line: Effect on brefeldin A MIC against Candida albicans isolate GU4 in presence of 30 uM compound by two fold dilution method.
The test system of experiment [13] is Candida albicans. Briefly: Multidrug reversal activity in Candida albicans isolate GU5 assessed as brefeldin A MIC in presence of 30 uM compound expressing CDR1 and CDR2 by two fold dilution method.

SMILES strings stand for the structures. Converted amounts (≈) assume the structure as drawn. The source made the active and inactive calls. No cut-off for these calls is given here.

Sequence of DNA dC->dU-editing enzyme APOBEC-3G (Homo sapiens) (Q9HC16 whole entry): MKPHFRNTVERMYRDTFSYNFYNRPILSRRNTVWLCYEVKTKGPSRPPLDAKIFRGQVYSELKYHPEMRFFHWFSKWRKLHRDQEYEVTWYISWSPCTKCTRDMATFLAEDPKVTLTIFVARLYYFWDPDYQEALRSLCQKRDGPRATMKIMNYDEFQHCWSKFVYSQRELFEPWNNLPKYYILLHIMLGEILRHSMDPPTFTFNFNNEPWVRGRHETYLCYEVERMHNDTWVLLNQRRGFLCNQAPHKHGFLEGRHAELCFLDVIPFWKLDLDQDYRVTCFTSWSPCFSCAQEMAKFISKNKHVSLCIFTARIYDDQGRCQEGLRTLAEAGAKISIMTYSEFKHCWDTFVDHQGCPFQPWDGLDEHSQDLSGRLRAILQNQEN

In general, IC50 refers to the concentration at which inhibition is half-maximal. What is called MIC is the lowest concentration found to suppress growth. For the molecule `O=C1C(c2ccc(O)c(O)c2)=c2c(c3c(n2CCc2ccc(O)cc2)=C(c2ccc(O)c(O)c2)C(=O)c2cc(O)c(OS(=O)(=O)O)cc2-3)-c2cc(O)c(O)cc21` [BACULIFERIN A], the result in [1], in [2], in experiment [3], in experiment [4], in experiment [5] and in experiment [11] was inactive. Also, the IC50 in [6] was determined as 7.6 µg/mL (≈ 9.77 µM); in experiment [7], 3.7 µg/mL (≈ 4.76 µM). Besides, the RU in experiment [8] came to 111 pg/mm2; in experiment [9] it was 171 pg/mm2; in experiment [10], 17.1 pg/mm2. Moreover, the MIC was determined as 12.5 µg/mL in experiment [12] and 50 µg/mL in [13].

On to `O=C1C(c2ccc(O)c(O)c2)=c2c(c3c(n2CCc2ccc(O)cc2)=C(c2ccc(O)c(OS(=O)(=O)O)c2)C(=O)c2cc(O)c(O)cc2-3)-c2cc(O)c(O)cc21` [BACULIFERIN B], for which the result in experiment [1], in experiment [2], in experiment [3], in [4], in [5] and in [11] was inactive. The results for the IC50 in experiment [6] and in experiment [7] were 2.2 µg/mL (≈ 2.83 µM) and 1.3 µg/mL (≈ 1.67 µM), respectively. Moreover, the values for the RU in experiment [8], in experiment [9] and in [10] were 152 pg/mm2, 89.7 pg/mm2 and 12.9 pg/mm2, respectively. Moreover, the figures for the MIC in experiment [12] and in experiment [13] were 12.5 µg/mL and 50 µg/mL, respectively.

On to `O=C1C(c2ccc(O)c(O)c2)=c2c(c3c(n2CCc2ccc(O)cc2)=C(c2ccc(O)c(OS(=O)(=O)O)c2)C(=O)c2cc(O)c(OS(=O)(=O)O)cc2-3)-c2cc(O)c(O)cc21` [BACULIFERIN E], for which the result in experiment [1], in [2], in [3], in experiment [4], in [5] and in experiment [11] was inactive. In addition, the figures for the IC50 in [6] and in experiment [7] were 4.6 µg/mL (≈ 5.36 µM) and 2.7 µg/mL (≈ 3.15 µM), respectively. Also, the values for the RU in [8], in experiment [9] and in experiment [10] were 362 pg/mm2, 992 pg/mm2 and 109 pg/mm2, respectively. The MIC in experiment [12] is 12.5 µg/mL; in experiment [13], 50 µg/mL.

As for `O=C1C(c2ccc(O)c(OS(=O)(=O)O)c2)=c2c(c3c(n2CCc2ccc(O)cc2)=C(c2ccc(O)c(O)c2)C(=O)c2cc(O)c(OS(=O)(=O)O)cc2-3)-c2cc(O)c(O)cc21` [BACULIFERIN F], the outcome in experiment [1], in experiment [2], in [3], in experiment [4], in [5] and in experiment [11] was inactive. The results for the IC50 in [6] and in experiment [7] were 4.6 µg/mL (≈ 5.36 µM) and 2.7 µg/mL (≈ 3.15 µM), respectively. For the same molecule, the results for the RU in [8], in experiment [9] and in [10] were 362 pg/mm2, 992 pg/mm2 and 109 pg/mm2, respectively. Also, the MIC in experiment [12] amounted to 12.5 µg/mL; in experiment [13], 50 µg/mL.
